According to ChEMBL document CHEMBL4354843, “Structure-Based Design of a Potent and Selective Covalent Inhibitor for SRC Kinase That Targets a P-Loop Cysteine” (J Med Chem, 2020):
The source made the active and inactive calls. The calls are words filed in the database; no cut-off is given here.

Columns and labels:
[1] = system: Epidermal growth factor receptor (Homo sapiens), P00533 [UNDEFINED MUTATION]; assay: Binding affinity to human partial length EGFR L747-T751del/Sins mutant expressed in bacterial expression system assessed as residual binding level at 1 uM by Kinomescan method relative to control
Procedure, shortened: (§1)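 KinomeScan active site-directed competition binding panel (468 kinases), compound tested at 1 μM. Result expressed as remaining kinase signal versus DMSO control (percent of control).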

[2] = target: STE20-like serine/threonine-protein kinase (Homo sapiens) (UniProt Q9H2G2); assay: Binding affinity to wild-type human partial length SLK (S14 to A307 residues) expressed in bacterial expression system assessed as residual binding level at 1 uM by Kinomescan method relative to control
Chain of STE20-like serine/threonine-protein kinase (Homo sapiens) (Q9H2G2 whole entry, looked up, the tested form may be a part): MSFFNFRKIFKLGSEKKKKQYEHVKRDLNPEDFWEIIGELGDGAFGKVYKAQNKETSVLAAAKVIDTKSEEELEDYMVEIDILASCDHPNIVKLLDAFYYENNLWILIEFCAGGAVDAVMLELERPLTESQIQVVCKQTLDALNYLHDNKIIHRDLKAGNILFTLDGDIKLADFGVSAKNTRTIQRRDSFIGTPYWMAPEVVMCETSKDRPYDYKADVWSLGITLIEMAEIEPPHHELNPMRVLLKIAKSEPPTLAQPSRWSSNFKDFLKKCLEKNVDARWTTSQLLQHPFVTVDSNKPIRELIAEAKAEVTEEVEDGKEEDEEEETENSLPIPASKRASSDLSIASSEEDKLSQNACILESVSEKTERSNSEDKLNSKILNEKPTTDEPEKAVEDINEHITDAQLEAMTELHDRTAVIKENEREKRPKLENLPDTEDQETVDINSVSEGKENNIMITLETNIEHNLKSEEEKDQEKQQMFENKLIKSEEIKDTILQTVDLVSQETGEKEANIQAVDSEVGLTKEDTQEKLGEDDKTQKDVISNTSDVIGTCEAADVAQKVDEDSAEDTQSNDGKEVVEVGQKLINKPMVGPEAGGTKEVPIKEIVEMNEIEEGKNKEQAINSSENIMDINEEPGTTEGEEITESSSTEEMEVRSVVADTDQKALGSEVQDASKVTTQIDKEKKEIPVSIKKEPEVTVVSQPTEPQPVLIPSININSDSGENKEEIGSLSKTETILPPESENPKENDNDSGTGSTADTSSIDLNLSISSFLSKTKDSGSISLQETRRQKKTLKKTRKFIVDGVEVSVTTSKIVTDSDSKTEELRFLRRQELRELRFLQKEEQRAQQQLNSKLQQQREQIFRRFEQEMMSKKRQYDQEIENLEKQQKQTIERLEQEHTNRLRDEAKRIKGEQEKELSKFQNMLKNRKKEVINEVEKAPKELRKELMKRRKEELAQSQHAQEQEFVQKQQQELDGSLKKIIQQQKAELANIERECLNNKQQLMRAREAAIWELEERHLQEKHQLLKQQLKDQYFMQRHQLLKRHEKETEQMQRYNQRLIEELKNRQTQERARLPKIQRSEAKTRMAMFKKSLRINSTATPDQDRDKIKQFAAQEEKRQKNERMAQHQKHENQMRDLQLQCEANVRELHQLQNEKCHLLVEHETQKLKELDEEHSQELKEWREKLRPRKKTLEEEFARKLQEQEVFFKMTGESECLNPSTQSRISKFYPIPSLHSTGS

[3] = target: Serine/threonine-protein kinase MRCK beta (Homo sapiens) (UniProt Q9Y5S2); assay: Binding affinity to wild-type human partial length MRCKB (L56 to S417 residues) expressed in bacterial expression system assessed as residual binding level at 1 uM by Kinomescan method relative to control
[4] = target: Serine/threonine-protein kinase Nek11 (Homo sapiens) (UniProt Q8NG66); assay: Binding affinity to wild-type human partial length NEK11 (M1 to E313 residues) expressed in mammalian expression system assessed as residual binding level at 1 uM by Kinomescan method relative to control
Chain of Serine/threonine-protein kinase Nek11 (Homo sapiens) (Q8NG66 whole entry, the tested form may be a part): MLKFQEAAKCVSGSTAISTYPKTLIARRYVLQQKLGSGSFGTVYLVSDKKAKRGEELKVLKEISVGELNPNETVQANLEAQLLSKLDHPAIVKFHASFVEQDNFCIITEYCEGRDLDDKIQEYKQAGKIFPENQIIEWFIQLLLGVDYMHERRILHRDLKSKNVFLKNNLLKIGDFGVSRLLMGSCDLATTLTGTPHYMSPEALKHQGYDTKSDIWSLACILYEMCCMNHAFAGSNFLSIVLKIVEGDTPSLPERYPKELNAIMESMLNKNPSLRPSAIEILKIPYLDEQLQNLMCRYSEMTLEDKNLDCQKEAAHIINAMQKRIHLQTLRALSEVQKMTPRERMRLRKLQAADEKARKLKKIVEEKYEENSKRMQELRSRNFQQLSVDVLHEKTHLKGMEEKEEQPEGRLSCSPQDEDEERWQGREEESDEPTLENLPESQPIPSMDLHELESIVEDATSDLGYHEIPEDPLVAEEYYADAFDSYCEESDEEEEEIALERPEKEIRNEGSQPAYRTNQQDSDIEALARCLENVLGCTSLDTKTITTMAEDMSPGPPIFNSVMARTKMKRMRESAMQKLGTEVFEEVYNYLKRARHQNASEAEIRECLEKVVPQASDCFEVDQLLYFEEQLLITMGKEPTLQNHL
Procedure, shortened: (§2)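 Active-site-directed competition binding panel of 468 kinases (KinomeScan), compound at 1 μM. The read-out is kinase remaining bound, given as a percentage of the DMSO control. […]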

[5] = target: Serine/threonine-protein kinase 38-like (Homo sapiens) (UniProt Q9Y2H1); assay: Binding affinity to wild-type human partial length NDR2 (N34 to E447 residues) expressed in bacterial expression system assessed as residual binding level at 1 uM by Kinomescan method relative to control; procedure, shortened: as §2
Chain of Serine/threonine-protein kinase 38-like (Homo sapiens) (Q9Y2H1 2-464 limits assumed): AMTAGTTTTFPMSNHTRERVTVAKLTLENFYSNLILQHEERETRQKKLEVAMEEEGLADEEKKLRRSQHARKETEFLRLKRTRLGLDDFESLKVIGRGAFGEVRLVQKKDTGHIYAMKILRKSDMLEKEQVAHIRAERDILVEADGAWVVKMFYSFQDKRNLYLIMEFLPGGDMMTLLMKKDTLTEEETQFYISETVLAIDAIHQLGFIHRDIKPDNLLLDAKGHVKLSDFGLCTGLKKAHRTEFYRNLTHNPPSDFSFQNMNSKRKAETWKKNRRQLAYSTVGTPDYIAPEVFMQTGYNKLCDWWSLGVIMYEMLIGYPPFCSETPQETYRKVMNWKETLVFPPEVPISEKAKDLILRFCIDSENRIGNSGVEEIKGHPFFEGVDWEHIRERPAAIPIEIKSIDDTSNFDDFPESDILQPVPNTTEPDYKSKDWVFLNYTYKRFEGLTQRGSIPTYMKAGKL

[6] = target: Ribosomal protein S6 kinase alpha-6 (Homo sapiens) (UniProt Q9UK32); assay: Binding affinity to wild-type human partial length C-terminal RSK4 kinase domain 2 (I401 to Y711 residues) expressed in bacterial expression system assessed as residual binding level at 1 uM by Kinomescan method relative to control
Procedure, shortened: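 KinomeScan, an active site-directed competition binding panel of 468 kinases. The test compound was at 1 μM. The readout is remaining kinase binding as a percentage of the DMSO control. Scores above 35% were treated as weak binding and not listed.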

[7] = target: Leukocyte tyrosine kinase receptor (Homo sapiens) (UniProt P29376); assay: Binding affinity to wild-type human partial length LTK (P422 to S744 residues) expressed in bacterial expression system assessed as residual binding level at 1 uM by Kinomescan method relative to control
[8] = target: Receptor tyrosine-protein kinase erbB-4 (Homo sapiens) (UniProt Q15303); assay: Binding affinity to wild-type human partial length ERBB4 (L690 to K994 residues) expressed in bacterial expression system assessed as residual binding level at 1 uM by Kinomescan method relative to control; procedure, shortened: as §2
[9] = target: ALK tyrosine kinase receptor (Homo sapiens) (UniProt Q9UM73); assay: Binding affinity to wild-type human partial length ALK (I1088 to E1409 residues) expressed in mammalian expression system assessed as residual binding level at 1 uM by Kinomescan method relative to control
Chain of ALK tyrosine kinase receptor (Homo sapiens) (Q9UM73 19-1620 limits assumed): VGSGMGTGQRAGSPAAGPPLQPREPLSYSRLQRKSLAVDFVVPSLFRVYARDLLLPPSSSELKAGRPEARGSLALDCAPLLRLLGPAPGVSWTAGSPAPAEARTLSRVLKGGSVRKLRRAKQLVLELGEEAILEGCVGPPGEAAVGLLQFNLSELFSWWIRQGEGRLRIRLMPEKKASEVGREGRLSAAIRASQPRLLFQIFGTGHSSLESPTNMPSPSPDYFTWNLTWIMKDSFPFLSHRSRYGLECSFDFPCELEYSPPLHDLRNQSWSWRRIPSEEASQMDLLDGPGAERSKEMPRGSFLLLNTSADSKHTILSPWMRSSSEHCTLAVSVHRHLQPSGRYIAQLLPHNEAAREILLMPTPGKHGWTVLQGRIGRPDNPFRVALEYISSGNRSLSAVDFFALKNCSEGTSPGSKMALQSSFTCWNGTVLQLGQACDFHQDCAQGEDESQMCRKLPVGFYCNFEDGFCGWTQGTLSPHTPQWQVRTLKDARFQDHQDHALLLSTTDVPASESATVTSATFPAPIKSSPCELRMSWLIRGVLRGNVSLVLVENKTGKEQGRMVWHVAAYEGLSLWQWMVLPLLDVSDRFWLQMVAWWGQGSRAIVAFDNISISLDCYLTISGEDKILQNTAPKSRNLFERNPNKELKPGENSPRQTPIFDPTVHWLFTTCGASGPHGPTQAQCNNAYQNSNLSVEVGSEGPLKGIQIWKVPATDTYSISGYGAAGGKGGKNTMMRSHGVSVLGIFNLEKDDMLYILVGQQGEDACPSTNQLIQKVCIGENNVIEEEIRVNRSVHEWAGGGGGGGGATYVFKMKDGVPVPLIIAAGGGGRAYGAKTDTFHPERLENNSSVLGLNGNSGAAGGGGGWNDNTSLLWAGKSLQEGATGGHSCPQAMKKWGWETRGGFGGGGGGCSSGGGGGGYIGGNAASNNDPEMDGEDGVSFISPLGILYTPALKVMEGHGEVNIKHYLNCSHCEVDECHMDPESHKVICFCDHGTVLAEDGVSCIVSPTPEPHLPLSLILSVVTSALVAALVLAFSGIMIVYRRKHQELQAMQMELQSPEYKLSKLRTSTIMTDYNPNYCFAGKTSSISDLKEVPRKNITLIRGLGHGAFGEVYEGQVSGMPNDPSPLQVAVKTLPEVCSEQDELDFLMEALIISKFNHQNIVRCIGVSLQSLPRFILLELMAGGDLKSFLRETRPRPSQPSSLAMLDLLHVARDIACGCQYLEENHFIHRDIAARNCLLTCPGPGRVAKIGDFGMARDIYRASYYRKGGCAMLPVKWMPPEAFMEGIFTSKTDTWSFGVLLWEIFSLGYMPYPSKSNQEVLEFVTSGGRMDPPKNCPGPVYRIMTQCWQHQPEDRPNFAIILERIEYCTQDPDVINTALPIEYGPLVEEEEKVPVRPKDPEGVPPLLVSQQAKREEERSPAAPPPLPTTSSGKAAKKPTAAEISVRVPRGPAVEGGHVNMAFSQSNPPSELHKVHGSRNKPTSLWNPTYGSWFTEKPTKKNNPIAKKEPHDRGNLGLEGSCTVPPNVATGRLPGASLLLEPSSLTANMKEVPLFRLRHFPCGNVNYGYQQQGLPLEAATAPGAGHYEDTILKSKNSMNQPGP

[10] = target: Activin receptor type-1-like (Homo sapiens) (UniProt P37023); assay: Binding affinity to wild-type human ACVRL1 (L164 to Q503 residues) expressed in bacterial expression system assessed as residual binding level at 1 uM by Kinomescan method relative to control
Procedure, shortened: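 Active-site-directed KinomeScan competition binding panel covering 468 kinases, compound tested at 1 μM. Each readout is the kinase signal remaining with compound, expressed as a percentage of the DMSO control. […]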

[11] = target: Serine/threonine-protein kinase 3 (Homo sapiens) (UniProt Q13188); assay: Binding affinity to wild-type human partial length MST2 (D17 to E318 residues) expressed in bacterial expression system assessed as residual binding level at 1 uM by Kinomescan method relative to control
[12] = target: Angiopoietin-1 receptor (Homo sapiens) (UniProt Q02763); assay: Binding affinity to wild-type human partial length TIE2 (N804 to T1112 residues) expressed in bacterial expression system assessed as residual binding level at 1 uM by Kinomescan method relative to control
Chain of Angiopoietin-1 receptor (Homo sapiens) (Q02763 whole entry, the tested form may be a part): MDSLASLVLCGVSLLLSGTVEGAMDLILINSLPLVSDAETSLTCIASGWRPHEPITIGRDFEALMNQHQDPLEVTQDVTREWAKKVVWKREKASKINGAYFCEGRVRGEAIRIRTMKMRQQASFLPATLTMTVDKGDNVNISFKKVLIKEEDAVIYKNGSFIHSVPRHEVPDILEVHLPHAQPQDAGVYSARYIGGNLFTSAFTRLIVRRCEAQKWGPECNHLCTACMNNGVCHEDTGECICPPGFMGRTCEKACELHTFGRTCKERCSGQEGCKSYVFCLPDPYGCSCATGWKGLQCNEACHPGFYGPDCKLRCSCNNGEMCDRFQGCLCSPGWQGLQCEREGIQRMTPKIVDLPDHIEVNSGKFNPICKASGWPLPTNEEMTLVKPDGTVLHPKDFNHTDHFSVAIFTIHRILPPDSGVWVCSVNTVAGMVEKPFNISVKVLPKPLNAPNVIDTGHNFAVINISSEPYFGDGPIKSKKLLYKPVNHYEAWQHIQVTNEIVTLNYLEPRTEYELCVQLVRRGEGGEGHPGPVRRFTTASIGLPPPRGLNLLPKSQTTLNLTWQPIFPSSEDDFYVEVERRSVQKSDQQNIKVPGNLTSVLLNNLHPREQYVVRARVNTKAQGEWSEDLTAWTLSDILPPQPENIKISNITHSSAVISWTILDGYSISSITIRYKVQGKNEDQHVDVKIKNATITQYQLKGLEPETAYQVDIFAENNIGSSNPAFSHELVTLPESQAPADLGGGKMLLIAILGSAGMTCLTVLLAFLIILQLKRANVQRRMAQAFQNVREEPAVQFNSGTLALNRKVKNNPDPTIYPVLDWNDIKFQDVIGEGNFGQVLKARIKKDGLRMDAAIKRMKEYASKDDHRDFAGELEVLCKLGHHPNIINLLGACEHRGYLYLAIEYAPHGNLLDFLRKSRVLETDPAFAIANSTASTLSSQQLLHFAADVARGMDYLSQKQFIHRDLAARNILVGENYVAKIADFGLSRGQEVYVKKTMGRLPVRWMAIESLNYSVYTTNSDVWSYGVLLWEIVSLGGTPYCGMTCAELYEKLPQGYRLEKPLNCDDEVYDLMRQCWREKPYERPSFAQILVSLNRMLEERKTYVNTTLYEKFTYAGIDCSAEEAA

[13] = target: Ephrin type-A receptor 1 (Homo sapiens) (UniProt P21709); assay: Binding affinity to wild-type human partial length EPHA1 (V588 to I913 residues) expressed in bacterial expression system assessed as residual binding level at 1 uM by Kinomescan method relative to control
[14] = target: Macrophage-stimulating protein receptor (Homo sapiens) (UniProt Q04912); assay: Binding affinity to wild-type human partial length MST1R (I1057 to L1363 residues) expressed in bacterial expression system assessed as residual binding level at 1 uM by Kinomescan method relative to control
[15] = target: Tyrosine-protein kinase SYK (Homo sapiens) (UniProt P43405); assay: Binding affinity to wild-type human partial length SYK (D354 to N635 residues) expressed in bacterial expression system assessed as residual binding level at 1 uM by Kinomescan method relative to control
[16] = target: Phosphatidylinositol 4-phosphate 5-kinase type-1 alpha (Homo sapiens) (UniProt Q99755); assay: Binding affinity to wild-type human full length PIP5K1A (M1 to H562 residues) expressed in bacterial expression system assessed as residual binding level at 1 uM by Kinomescan method relative to control
Procedure, shortened: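 Active-site-directed competition binding panel (KinomeScan) covering 468 kinases. Test agent was screened at 1 μM. The read-out is the remaining kinase signal expressed relative to a DMSO control. Scores above 35%, taken as weak binding, were not reported.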

Mus musculus = assay: In vivo inhibition of SRC in C57B6 mouse assessed as reduction in phosphorylation of SRC Y416 at 5 mg/kg, ip measured after 2 to 4 hrs by Western blot analysis; assay type: functional, organism-based
Procedure, shortened: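 Adult C57B6 mice, n = 2 per condition, dosed intraperitoneally 5 mg/kg three times every 12 h; vehicle 5% DMSO/95% D5W. Spleens taken 2 or 4 h after the final dose and lysed in M-PER with protease/phosphatase inhibitors. Lysates blotted for phospho-SRC Y416, total SRC and β-actin.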

[17] = system: Phosphatidylinositol 4,5-bisphosphate 3-kinase catalytic subunit alpha isoform (Homo sapiens), P42336 [M1043I]; assay: Binding affinity to human partial length PIK3CA M1043I mutant (R108 to N1068 residues) expressed in mammalian expression system assessed as residual binding level at 1 uM by Kinomescan method relative to control; procedure, shortened: as §1
[18] = target: Proto-oncogene tyrosine-protein kinase receptor Ret (Homo sapiens) (UniProt P07949); assay: Binding affinity to wild-type human partial length RET (E713 to D1014 residues) expressed in bacterial expression system assessed as residual binding level at 1 uM by Kinomescan method relative to control
[19] = target: Serine/threonine-protein kinase PLK4 (Homo sapiens) (UniProt O00444); assay: Binding affinity to wild-type human partial length PLK4 (M1 to S273 residues) expressed in mammalian expression system assessed as residual binding level at 1 uM by Kinomescan method relative to control

In the case of `C=CC(=O)Nc1ccccc1Nc1nc(Nc2ccc(N3CCN(C)CC3)cc2)ncc1C(=O)Nc1c(C)cccc1Cl`, the Activity [1] is reported as 73%, the Activity [2] is reported as 100% and the Activity [3] is reported as 100%. It also gave an Activity [4] of 72%, an Activity [5] of 93% and an Activity [6] of 96%. The Activity [7] was 100%, the Activity [8] was 6.6% and the Activity [9] was 100%. It also gave an Activity [10] of 100%, an Activity [11] of 100% and an Activity [12] of 100%. For the same compound, the Activity [13] was 100%, the Activity [14] was 100% and the Activity [15] was 100%. For the same compound, the Activity [16] was 100%, the inhibition (Mus musculus) was “Active” and the Activity [17] was 100%. It also gave an Activity [18] of 100% and an Activity [19] of 92%.
